Sampled rows, rich in hits. Any-hit rate of the full collection: about 3.4%.
TMEM16A act: activators or potentiators of mouse TMEM16A chloride channel. Q8BHY3. HEK293 TMEM16A/YFP-H148Q/I152L, iodide quench fluorescence; hits give low values. B-score at 10 µM. actives 0.3% (n = 340,000);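 active = fluorescence-ratio B-score plate-corrected deviation score at least 3 library SD below zero, with starting fluorescence score within 5 deviations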;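 also: channel opened by trigger with iodide after compound preincubation; score built on the fluorescence ratio of max minus min over baseline; more negative score means more quench and so TMEM16A activation or potentiation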
VIM-2 inh: inhibitors of Pseudomonas aeruginosa VIM-2 metallo-beta-lactamase. purified VIM-2, nitrocefin hydrolysis, epi-absorbance fluorescence. inhibition, % at 5.6 µM. actives 0.89% (n = 290,000). AID 1527;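 active = inhibition above the mean of all tested compounds plus 3 SD, cutoff set per screening run, cut at about 7.5% in these data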;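 also: red hydrolysis product quenches plate fluorescence so inhibitors raise well fluorescence; 0% = enzyme with DMSO and 100% = DMSO without enzyme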
IMP-1 inh: inhibitors of Pseudomonas aeruginosa IMP-1 metallo-beta-lactamase; purified IMP-1, nitrocefin hydrolysis, epi-absorbance fluorescence; inhibition, % at 5.6 µM; actives 0.45% (n = 290,000); AID 1556;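 active = inhibition above the mean plus 3 SD of all compounds in the same screening run, cut at about 4.5% in these data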;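 also: 0% = IMP-1 with DMSO and 100% = DMSO wells lacking enzyme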
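assay system = purified recombinant IMP-1 metallo-beta-lactamase enzyme | schedule = 15 min preincubation plus 25 min reaction at 25 °C | signal = Epi-absorbance fluorescence, 480 nm excitation, 530 nm emission | read-out basis = percent inhibition from optical density relative to buffer-blank wells | controls = IMP-1 with DMSO as 0%, enzyme-free DMSO as 100%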
TMEM16A inh: mouse TMEM16A channel inhibition, primary screen; actives 1.2% (n = 310,000); normalized B-score (activity score, 25-100; higher = stronger inhibition) at 10 µM; HEK293 TMEM16A/YFP iodide influx fluorescence, ionomycin;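 active = ratio plate-corrected score three or more library SD toward inhibition, starting fluorescence score within five deviations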;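 also: score derived from kinetic fluorescence span divided by baseline fluorescence per well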
CHT PAM: human CHT allosteric activation | Q9GZV3 | CHT-expressing cells, membrane potential dye, choline EC20; hits give high values; LV-AA mutant CHT in HEK293 cells | B-score at 10 µM | actives 0.49% (n = 310,000);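 active = initial fluorescence not abnormally high and integrated response B-score, plate-corrected, over 3 SD above library mean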
Target sequence (Q9GZV3 whole entry, looked up): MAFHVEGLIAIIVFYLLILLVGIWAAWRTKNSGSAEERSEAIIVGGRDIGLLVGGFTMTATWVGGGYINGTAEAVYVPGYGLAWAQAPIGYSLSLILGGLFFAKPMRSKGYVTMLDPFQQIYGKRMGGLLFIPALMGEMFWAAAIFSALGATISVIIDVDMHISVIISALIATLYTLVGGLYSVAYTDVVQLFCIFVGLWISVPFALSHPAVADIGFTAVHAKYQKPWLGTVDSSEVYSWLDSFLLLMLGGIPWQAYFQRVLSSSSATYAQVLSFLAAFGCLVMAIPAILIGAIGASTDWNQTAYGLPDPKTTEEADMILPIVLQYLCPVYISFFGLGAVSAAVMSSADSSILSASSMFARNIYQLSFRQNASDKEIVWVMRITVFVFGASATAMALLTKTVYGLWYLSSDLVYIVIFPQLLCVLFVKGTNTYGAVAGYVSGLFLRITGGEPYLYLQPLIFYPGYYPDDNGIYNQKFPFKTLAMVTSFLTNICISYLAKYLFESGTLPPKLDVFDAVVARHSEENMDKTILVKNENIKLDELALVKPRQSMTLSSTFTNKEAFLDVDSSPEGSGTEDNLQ
CHT inh: inhibitors of human choline transporter CHT; Q9GZV3; CHT-expressing cells, membrane potential dye, choline response; hits give low values; B-score at 10 µM; actives 0.86% (n = 310,000); AID 488975;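 active = B-score over 3 SD under the library average, and starting fluorescence ratio not unusually high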;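 also: choline stimulus applied at its EC90 after an EC20 pre-addition; B-score computed on integrated fluorescence ratio after choline addition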
Active calls of the source: *; i = inactive; / = no result given.

SMILES	TMEM16A act	VIM-2 inh	IMP-1 inh	TMEM16A inh	CHT PAM	CHT inh
Cc1cccc(N=C2NC(=O)/C(=C/C=C/c3ccco3)S2)c1C	i	-2	4.8*	i	i	i
CCn1c(=O)c(CCC(=O)NCCN2CCOCC2)c(C)c2c(C)nn(-c3cccc(C)c3)c21	i	6	-2	i	i	i
CCN(Cc1ccccc1)S(=O)(=O)c1ccc(S(=O)(=O)N(Cc2cccc(OC)c2)CC2CCCO2)cc1 (stereo unspecified)	i	-3	-4	25*	i	i
CC1CC1C(=O)N1CCN(S(=O)(=O)c2cc(C(F)(F)F)cc(C(F)(F)F)c2)CC1 (stereo unspecified)	i	/	/	/	/	/
COc1ccc(NC(=O)c2ccc3c(c2)C(=O)N(Cc2ccncc2)C3=O)cc1S(N)(=O)=O	i	/	/	/	/	/
CC(=O)Nc1ccc(Cl)c(-c2nc3ncccc3o2)c1	i	2	-5	i	i	i
CCOC(=O)COc1cc2c(C(=O)OCC)c(C)oc2cc1Br	i	-1	-2	i	i	i
O=C(NCc1ccccc1F)Nc1ccc([N+](=O)[O-])cc1	i	0	-4	i	i	i
CN(C)C(=O)CSc1nc(-c2ccccc2)nc2c1CCCC2	i	4	-1	i	i	i
CCOc1ccc(/C=N/NC(=S)NC2CC3CC2C2C=CCC32)cc1 (stereo unspecified)	i	-3	-4	i	i	i
COc1ccc(S(=O)(=O)N2CCN(C(=O)c3cc4c(s3)CCCC4)CC2)cc1	-34*	/	/	/	/	/
COc1ccccc1C1=NOC(COc2ccc3c(C)cc(=O)oc3c2)C1 (stereo unspecified)	i	-1	-3	i	i	-8.5*
COc1ccc(Cl)cc1NS(=O)(=O)c1cccc(C(=O)NC2CC2)c1	i	/	/	/	/	/
N#CCCN(C(=O)Nc1ccc(Cl)cc1)c1ccccc1	i	-1	2	i	i	i
C/C(=N\NC(N)=S)c1ccc(-n2ccnc2)cc1	i	10.0*	-2	i	i	i
COc1cc(/C=C2\C(=N)N3N=C(S(C)(=O)=O)SC3=NC2=O)ccc1OC(=O)c1ccco1	i	-2	-4	i	i	i
O=C(NCCNCCO)c1c(O)c2cccc3c2n(c1=O)CCC3	i	10.0*	-2	i	i	i
CCCN(CC(=O)Nc1ccccc1C)C(=O)c1ccc(OCc2c(C)noc2C)cc1	i	/	/	/	/	/
C=CCOC(=O)C(=O)/C=C/c1coc2ccccc2c1=O	i	8.3*	-1	i	i	i
O=C(Nc1cccc(-n2cnnn2)c1)c1ccc(OC(F)(F)F)cc1	i	-2	-3	i	i	i
O=C(CCCCCN1C(=O)[C@@H]2Cc3ccccc3CN2C1=O)Nc1cccc(F)c1	i	0	0	25*	i	i
COc1ccc2nc(NC(=O)CSc3n[nH]c(N)n3)sc2c1	i	/	/	i	i	i
NS(=O)(=O)c1ccc(S(=O)(=O)N(Cc2ccccc2F)CC2CCCO2)cc1 (stereo unspecified)	i	-1	5.0*	i	i	i
Cc1cccc(N2C(=O)c3cccc(Oc4ccc(Cl)cc4)c3C2=O)c1	-7.3*	-1	0	i	i	i
N=c1c(C(=O)NC2CCCC2)cc2c(=O)n3ccccc3nc2n1Cc1ccccc1	i	7.9*	0	i	i	i
SMILES	TMEM16A act	VIM-2 inh	IMP-1 inh	TMEM16A inh	CHT PAM	CHT inh
CSCC[C@H](NS(=O)(=O)c1ccc(C(C)=O)cc1)c1nnc2ccccn12	i	-2	-3	i	i	i
CCOC(=O)Nc1ccc2c(c1)N(C(=O)CN(C)C)c1ccccc1CC2	i	-4	-4	100*	i	i
Cc1cc(CNC(=O)COC(=O)Cn2[nH]c(=O)c3ccccc3c2=O)cc(C)c1O	i	/	/	i	i	i
CCOC(=O)N1CCN(C(=O)C(=O)Nc2sc3c(c2C(N)=O)CC(C)(C)OC3)CC1	i	-4	-1	i	i	i
O=C(O)c1cccc(Cn2c(Cl)c(/C=N/Nc3ccccc3)sc2=O)c1	-35*	2	-1	i	i	i
COc1cc(/C=N/NC(=S)NC2CC3CC2C2C=CCC32)ccc1O (stereo unspecified)	i	-4	-2	100*	i	i
CC1(C)CC(=O)C2=C(C1)OC(N)=C(C#N)C2c1cc2c(cc1[N+](=O)[O-])OCO2 (stereo unspecified)	-5*	3	2	i	i	i
O=C(N/N=C/c1sc(N2CCOCC2)nc1-c1ccccc1)c1ccccc1O	i	-4	-1	100*	i	i
COc1ccc(NC(=O)/C(Cl)=C(/Cl)S(=O)Cc2ccccc2Cl)cn1 (stereo unspecified)	-4.6*	-4	-5	/	/	/
COc1ccc(C2=NOC(COc3ccc4c(C)cc(=O)oc4c3)C2)c(OC)c1 (stereo unspecified)	i	1	-3	i	i	i
O=C(CN1CCN(S(=O)(=O)c2ccccc2)CC1)NC(=O)NCc1ccccc1	-11*	-3	-7	i	i	i
CCOc1cc(N2CCOCC2)c(OCC)cc1NC(=O)CN1C(=O)NC(C)(c2ccc(OC)cc2)C1=O (stereo unspecified)	i	/	/	/	/	/
CN(Cc1nccn1C)C(=O)c1cc(COc2ccc3ncccc3c2)on1	i	10.0*	-3	i	i	i
Cc1cc2[nH]c3c(c[n+](C)c4ccccc34)c2cc1C	i	6	11*	i	i	i
COc1cc(/C=C2\C(=N)N3N=C(S(C)(=O)=O)SC3=NC2=O)ccc1OCCOc1ccccc1C	i	-2	-5	100*	i	i
CC(=O)c1ccc(N2CCN(c3ccc4cc(S(=O)(=O)N5CCC(C)CC5)ccc4n3)CC2)cc1	i	-2	12*	i	i	i
CCN(CCn1cccn1)C(=O)C1CCC(=O)N(CCc2cccc(F)c2)C1 (stereo unspecified)	i	-1	0	i	i	i
CCOC(=O)Nc1ccc2c(c1)N(C(=O)CCN(C)C)c1ccccc1CC2	i	-2	-2	i	i	i
Cc1sc2ncnc(NCC(c3ccco3)N(C)C)c2c1C (stereo unspecified)	i	3	-1	i	i	i
CCc1[nH]nc2c1C1(CCN(C(=O)OCc3ccccc3)CC1)C(C#N)=C(N)O2	i	11*	0	i	i	i
Cc1sc2ncn(CCn3cnc4sc(C)c(C)c4c3=O)c(=O)c2c1C	i	0	0	i	i	i
Nc1cc(=O)[nH]c(SCC(=O)NC2CCCCCCC2)n1	i	/	/	/	/	/
COc1ccc(-c2csc(NC(=O)Cc3cccc4ccccc34)c2C(=O)O)cc1	i	0	7.7*	/	/	/
NCCNC(=O)c1ncsc1-c1cccc(F)c1	i	/	/	i	i	i
CNC(=O)c1c(O)c2cccc3c2n(c1=O)CCC3	i	9.5*	-3	i	i	i

Bioassay records (PubChem)
